Source: PMC2664388 (Pharmaceutical research, 2008)
Read-outs that look alike come from different tables or passages of the source.

Assays:
[1] = Trans-epithelial electrical resistance; assay type: in vitro ADME, New Zealand albino rabbits; settings: transport buffers with or without 5% HP-β-CD, 3h
[2] = Corneal permeation, side-bi-side diffusion apparatus; assay type: in vitro ADME, New Zealand albino rabbits; settings: for Transcorneal permeability: 150μM in DPBS with 5% HP-β-CD, 34°C
[3] = Permeation across sclera/choroid/RPE, Valia-Chein side-bi-side cells; settings: for Permeability across sclera/choroid/RPE: 150μM in DPBS with 5% HP-β-CD, 37°C
[4] = Aqueous solubility, shake flask method; assay type: physicochemical; settings: 25°C, 24h
[5] = Phase solubility with HP-β-CD; assay type: physicochemical
[6] = pH solution stability in buffers; assay type: physicochemical
In short: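 Test compound (25 μL of a 1 mg/mL stock) was added to 5 mL of USP buffer pre-equilibrated at 25 or 40°C. Content was measured by RP-HPLC on a C18 column with UV at 284 nm. The mobile phase was 20 mM KH2PO4 (pH 2.5) and acetonitrile at 75:25, run at 1 mL/min.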

[7] = Stability in ocular tissue homogenates; assay type: in vitro ADME, New Zealand albino rabbits; settings: 37°C, after 15h, 1mg/mL protein
[8] = Transscleral permeation, Valia-Chein side-bi-side cells; assay type: in vitro ADME, New Zealand albino rabbits; settings: 150μM in DPBS with 5% HP-β-CD, 37°C
[9] = sonicated 15min, equilibration 4 days; ref 29 Tommasini et al.; cited from earlier work
[10] = sonicated 15min, equilibration 4 days; ref 29 Tommasini et al.; cited from earlier work; remark: listed apart in the source
[11] = ref 21 Serra et al., cited from earlier work
[12] = oral administration, cumulative urinary recovery; ref 14 Ameer et al.; cited from earlier work

CC(O)COC[C@H]1O[C@@H]2O[C@H]3[C@H](O)[C@@H](O)[C@@H](O[C@H]4[C@H](O)[C@@H](O)[C@@H](O[C@H]5[C@H](O)[C@@H](O)[C@@H](O[C@H]6[C@H](O)[C@@H](O)[C@@H](O[C@H]7[C@H](O)[C@@H](O)[C@@H](O[C@H]8[C@H](O)[C@@H](O)[C@@H](O[C@H]1[C@H](O)[C@H]2O)O[C@@H]8COCC(C)O)O[C@@H]7COCC(C)O)O[C@@H]6COCC(C)O)O[C@@H]5COCC(C)O)O[C@@H]4COCC(C)O)O[C@@H]3COCC(C)O (stereo partly drawn) [HP-β-CD, 2-hydroxypropyl-beta-cyclodextrin]
TEER of corneas [1]: 5±0.3 KΩcm^2

OCC(O)C(O)C(O)C(O)[14CH2]O (stereo not drawn) [[^14C]mannitol]
Mean percent cumulative amount transported per hour across the cornea ([2]; 0.5 μCi/mL, 3h experiment): 1±0.15 percent per hour
Mean percent cumulative amount transported per hour across the sclera/choroid/RPE ([3]; 0.5 μCi/mL): 0.1±0.04 percent per hour

COc1ccc([C@@H]2CC(=O)c3c(O)cc(O[C@@H]4O[C@H](CO[C@@H]5O[C@@H](C)[C@H](O)[C@@H](O)[C@H]5O)[C@@H](O)[C@H](O)[C@H]4O)cc3O2)cc1O [hesperidin, hesperetin 7-rutinoside]
Saturation Solubility ([4]; Water (0% HP-β-CD)): 4.95 ± 0.99 µg/mL
Saturation Solubility ([4]; pH 1.21, 200 mM buffer): 4.15 ± 0.34 µg/mL
Saturation Solubility ([4]; pH 3.11, 200 mM buffer): 8.44 ± 0.47 µg/mL
Saturation Solubility ([4]; pH 5.12, 200 mM buffer): 5.96 ± 1.92 µg/mL
Saturation Solubility ([4]; pH 7.48, 200 mM buffer): 5.26 ± 0.31 µg/mL
Saturation Solubility ([4]; pH 9.11, 200 mM buffer): 8.93 ± 0.73 µg/mL
Fold Increase in solubility ([5]; 1 %w/v HP-β-CD): 9
Hesperidin Solubility ([5]; 1 %w/v HP-β-CD in water, 25°C, 24h): 42.97 ± 4.28 µg/mL
Fold Increase in solubility ([5]; 2.5 %w/v HP-β-CD): 18
Hesperidin Solubility ([5]; 2.5 %w/v HP-β-CD in water, 25°C, 24h): 83.34 ± 6.34 µg/mL
Fold Increase in solubility ([5]; 5 %w/v HP-β-CD): 37
Hesperidin Solubility ([5]; 5 %w/v HP-β-CD in water, 25°C, 24h): 169.90 ± 25.36 µg/mL
Fold Increase in solubility ([5]; 7.5 %w/v HP-β-CD): 48
Hesperidin Solubility ([5]; 7.5 %w/v HP-β-CD in water, 25°C, 24h): 219.03 ± 15.62 µg/mL
Fold Increase in solubility ([5]; 10 %w/v HP-β-CD): 55
Hesperidin Solubility ([5]; 10 %w/v HP-β-CD in water, 25°C, 24h): 252.77 ± 8.81 µg/mL
Fold Increase in solubility ([5]; 15 %w/v HP-β-CD): 76
Hesperidin Solubility ([5]; 15 %w/v HP-β-CD in water, 25°C, 24h): 348.55 ± 5.28 µg/mL
Hesperidin Solubility ([5]; 20 %w/v HP-β-CD in water, 25°C, 24h): 431.97 ± 0.43 µg/mL
Binding constant (K) with HP-β-CD, 1:1 complex ([5]; from phase solubility plot, 25°C, 24h): 625 ± 78 M⁻¹
Stability in aqueous solutions (decrease in hesperidin content) ([6]; pH 1.2, 3, 5, 7.4, 25 and 40°C, upto 2 months): did not demonstrate any decrease
Degradation rate constant ([6]; pH 9, 25°C): 0.03 day⁻¹
Half-life ([6]; pH 9, 25°C): 23 days
Degradation rate constant ([6]; pH 9, 40°C): 0.15 day⁻¹
Half-life ([6]; pH 9, 40°C): 4.5 days
Hesperetin generation, or decrease in hesperidin concentrations, in the homogenates [7]: not observed
Transcorneal permeability ([2]; apical to basolateral (A-B)): 1.11±0.86×10^−6 cm/s
Transcorneal permeability ([2]; basolateral to apical (B-A)): 1.16±0.05×10^−6 cm/s
Permeability across sclera alone [8]: 10.2±2.1×10^−6 cm/s
Intrinsic solubility [9]: 36 µM
Binding constant with HP-β-CD [10]: 60 M⁻¹
pKa ([11]; all of the alcoholic hydroxyl groups): greater than 11.5
pKa ([11]; two phenolic hydroxyl groups): 10±0.2
Bioavailability [12]: < 25%
Permeability across sclera/choroid/RPE ([3]; RPE to sclera (R-S) direction): 1.52±0.78×10^−6 cm/s
Permeability across sclera/choroid/RPE ([3]; sclera to RPE (S-R) direction): 0.82±0.69×10^−6 cm/s
